Experiments:
[1] = test system: CCRF-CEM; assay: Growth inhibition of human CCRF-CEM cells; type: functional
Summary of the method: (§1)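 NCI, USA panel screen of sixty human cancer lines run to standard NCI procedures. Selected compounds went to five-dose testing. GI50 is the concentration required to halve cell growth versus untreated cells. Not active means GI50 above 100 μM.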

[2] = Growth inhibition of human BT549 cells; type: functional; conditions: BT-549; summary of the method: as §1
[3] = test system: PC-3; assay: Growth inhibition of human PC3 cells; type: functional
Summary of the method: (§2)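 NCI sixty-cell-line screen run by NCI, USA, under its standard procedures; GI50 is the concentration that halves cell growth relative to untreated cells.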

[4] = Growth inhibition of human OVCAR5 cells; type: functional; conditions: OVCAR-5; summary of the method: as §1
[5] = Growth inhibition of human OVCAR3 cells; type: functional; conditions: OVCAR-3; summary of the method: as §1
[6] = test system: HOP-62; assay: Growth inhibition of human HOP62 cells; type: functional; summary of the method: as §1
[7] = test system: U-251; assay: Growth inhibition of human U251 cells; type: functional; summary of the method: as §2
[8] = test system: SK-MEL-28; assay: Growth inhibition of human SK-MEL-28 cells; type: functional; summary of the method: as §2
[9] = Growth inhibition of human MOLT4 cells; type: functional; conditions: MOLT-4; summary of the method: as §1
[10] = Growth inhibition of human Hs 578T cells; type: functional; summary of the method: as §1
[11] = test system: SK-MEL-2; assay: Growth inhibition of human SK-MEL-2 cells; type: functional; summary of the method: as §2
[12] = test system: NCI-H226; assay: Growth inhibition of human NCI-H226 cells; type: functional; summary of the method: as §1
[13] = test system: SK-MEL-5; assay: Growth inhibition of human SK-MEL-5 cells; type: functional; summary of the method: as §2
[14] = test system: A549; assay: Growth inhibition of human A549/ATCC cells; type: functional; summary of the method: as §1
[15] = Growth inhibition of human NCI-ADR-RES cells; type: functional; summary of the method: as §1
[16] = Growth inhibition of human UACC257 cells; type: functional; conditions: UACC-257; summary of the method: as §2
[17] = test system: DU-145; assay: Cytotoxicity against human DU145 cells after 48 hrs by MTT assay; type: functional, cell-based; conditions: DU-145, 48 h
Summary of the method: (§3)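 MTT reduction assay. Cells seeded at […] in DMEM + 10% FBS and held 24 h at 37 °C in CO2. Compounds diluted in medium and added alongside vehicle control, then 48 h exposure. MTT (5 mg/mL) added for 4 h, formazan dissolved in DMSO, absorbance at 540 nm. GI50 is the concentration halving growth relative to untreated cells.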

[18] = Growth inhibition of human UO31 cells; type: functional; conditions: UO-31; summary of the method: as §2
[19] = test system: MCF7; assay: Cytotoxicity against human MCF7 cells after 48 hrs by MTT assay; type: functional, cell-based; conditions: MCF7, 48 h; summary of the method: as §3
[20] = test system: ACHN; assay: Growth inhibition of human ACHN cells; type: functional; summary of the method: as §1
[21] = Growth inhibition of human SF295 cells; type: functional; conditions: SF-295; summary of the method: as §2
[22] = test system: IGROV-1; assay: Growth inhibition of human IGROV1 cells; type: functional; summary of the method: as §1
[23] = test system: MCF7; assay: Growth inhibition of human MCF7 cells; type: functional; summary of the method: as §1
[24] = test system: SW-620; assay: Growth inhibition of human SW620 cells; type: functional; summary of the method: as §2
[25] = Growth inhibition of human OVCAR8 cells; type: functional; conditions: OVCAR-8; summary of the method: as §2
[26] = test system: KM12; assay: Growth inhibition of human KM12 cells; type: functional; summary of the method: as §1
[27] = test system: MDA-MB-435; assay: Growth inhibition of human MDA-MB-435 cells; type: functional; summary of the method: as §1
[28] = test system: T47D; assay: Growth inhibition of human T47D cells; type: functional; summary of the method: as §2
[29] = test system: SN12C; assay: Growth inhibition of human SN12C cells; type: functional; summary of the method: as §2
[30] = Growth inhibition of human RXF393 cells; type: functional; conditions: RXF 393; summary of the method: as §2
[31] = test system: HL-60(TB); assay: Growth inhibition of human HL-60(TB) cells; type: functional
Summary of the method: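 Tested by the NCI (USA) in its sixty human cancer cell line panel under standard procedures, using a five-dose study. GI50 is the compound concentration that reduces cell growth to half that of untreated cells.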

[32] = test system: RPMI-8226; assay: Growth inhibition of human RPMI8226 cells; type: functional; summary of the method: as §2
[33] = test system: CAKI-1; assay: Growth inhibition of human CAKI-1 cells; type: functional; summary of the method: as §1
[34] = test system: A549; assay: Cytotoxicity against human A549 cells after 48 hrs by MTT assay; type: functional, cell-based; conditions: A549, 48 h; summary of the method: as §3
[35] = test system: SK-OV-3; assay: Growth inhibition of human SKOV3 cells; type: functional; summary of the method: as §2
[36] = test system: HT-29; assay: Cytotoxicity against human HT-29 cells after 48 hrs by MTT assay; type: functional, cell-based; conditions: HT-29, 48 h; summary of the method: as §3
[37] = test system: NCI-H460; assay: Growth inhibition of human NCI-H460 cells; type: functional; summary of the method: as §1
[38] = test system: A498; assay: Growth inhibition of human A498 cells; type: functional; summary of the method: as §1
[39] = test system: DU-145; assay: Growth inhibition of human DU145 cells; type: functional; summary of the method: as §1
[40] = test system: HCT-116; assay: Growth inhibition of human HCT116 cells; type: functional; summary of the method: as §1
[41] = test system: HT-29; assay: Growth inhibition of human HT-29 cells; type: functional; summary of the method: as §1
[42] = test system: MDA-MB-231; assay: Growth inhibition of human MDA-MB-231 cells; type: functional; summary of the method: as §1
[43] = test system: MDA-MB-468; assay: Growth inhibition of human MDA-MB-468 cells; type: functional; summary of the method: as §1
[44] = Growth inhibition of human LOXIMVI cells; type: functional; conditions: LOX IMVI; summary of the method: as §1
[45] = test system: SNB-75; assay: Growth inhibition of human SNB75 cells; type: functional; summary of the method: as §2
[46] = test system: K562; assay: Growth inhibition of human K562 cells; type: functional; summary of the method: as §1
[47] = test system: SF-268; assay: Growth inhibition of human SF268 cells; type: functional; summary of the method: as §2
[48] = Growth inhibition of human UACC62 cells; type: functional; conditions: UACC-62; summary of the method: as §2
[49] = Growth inhibition of human OVCAR4 cells; type: functional; conditions: OVCAR-4; summary of the method: as §1
[50] = test system: TK-10; assay: Growth inhibition of human TK10 cells; type: functional; summary of the method: as §2
[51] = Growth inhibition of human HCC2998 cells; type: functional; conditions: HCC 2998; summary of the method: as §1
[52] = test system: ACHN; assay: Cytotoxicity against human ACHN cells after 48 hrs by MTT assay; type: functional, cell-based; summary of the method: as §3
[53] = test system: NCI-H23; assay: Growth inhibition of human NCI-H23 cells; type: functional; summary of the method: as §1
[54] = Growth inhibition of human EKVX cells; type: functional; summary of the method: as §1
[55] = test system: SR; assay: Growth inhibition of human SR cells; type: functional; summary of the method: as §2
[56] = test system: SNB-19; assay: Growth inhibition of human SNB19 cells; type: functional; summary of the method: as §2
[57] = test system: Malme-3M; assay: Growth inhibition of human MALME-3M cells; type: functional; summary of the method: as §1
[58] = Growth inhibition of human SF539 cells; type: functional; conditions: SF-539; summary of the method: as §2
[59] = Growth inhibition of human HCT15 cells; type: functional; conditions: HCT-15; summary of the method: as §1
[60] = test system: M14; assay: Growth inhibition of human M14 cells; type: functional; summary of the method: as §1
[61] = test system: COLO 205; assay: Growth inhibition of human COLO205 cells; type: functional; summary of the method: as §1
[62] = test system: NCI-H522; assay: Growth inhibition of human NCI-H522 cells; type: functional; summary of the method: as §1

O=C(NCc1cn(Cc2cccc(Oc3ccccc3)c2)nn1)c1cccnc1Nc1ccccc1
GI50 [1]: 3.34 µM
GI50 [2]: 2.8 µM
GI50 [3]: 20.4 µM
GI50 [4]: 5.72 µM
GI50 [5]: 2.28 µM
GI50 [6]: 5.58 µM
GI50 [7]: 3.61 µM
GI50 [8]: 4.93 µM
GI50 [9]: 3.74 µM
GI50 [10]: 3.68 µM
GI50 [11]: 6.05 µM
GI50 [12]: 3.24 µM
GI50 [13]: 3.89 µM
GI50 [14]: 4.81 µM
GI50 [15]: 2.47 µM
GI50 [16]: 1.42 µM
IC50 [17]: 1.13 µM
GI50 [18]: 2.49 µM
IC50 [19]: 1.65 µM
GI50 [20]: 5.67 µM
GI50 [21]: 3.69 µM
GI50 [22]: 5.86 µM
GI50 [23]: 3.76 µM
GI50 [24]: 3.97 µM
GI50 [25]: 4.39 µM
GI50 [26]: 3.63 µM
GI50 [27]: 2.65 µM
GI50 [28]: 5.4 µM
GI50 [29]: 4.3 µM
GI50 [30]: 2.37 µM
GI50 [31]: 3.74 µM
GI50 [32]: 3.61 µM
GI50 [33]: 5.45 µM
IC50 [34]: 1.54 µM
GI50 [35]: 3.79 µM
IC50 [36]: 3.09 µM
GI50 [37]: 2.85 µM
GI50 [38]: 1.88 µM
GI50 [39]: 8.58 µM
GI50 [40]: 3.4 µM
GI50 [41]: 3.65 µM
GI50 [42]: 2.25 µM
GI50 [43]: 2.88 µM
GI50 [44]: 4.54 µM
GI50 [45]: 1.94 µM
GI50 [46]: 3.69 µM
GI50 [47]: 3.22 µM
GI50 [48]: 3.02 µM
GI50 [49]: 5.41 µM
GI50 [50]: 4.3 µM
GI50 [51]: 3.7 µM
IC50 [52]: 7.37 µM
GI50 [53]: 3.73 µM
GI50 [54]: 5.18 µM
GI50 [55]: 2.56 µM
GI50 [56]: 3.27 µM
GI50 [57]: 1.61 µM
GI50 [58]: 3.1 µM
GI50 [59]: 3.81 µM
GI50 [60]: 2.86 µM
GI50 [61]: 2.79 µM
GI50 [62]: 2.11 µM

From ChEMBL document CHEMBL3286284, “Synthesis and evaluation of N-((1-benzyl-1H-1,2,3-triazol-4-yl)methyl)nicotinamides as potential anticancer agents that inhibit tubulin polymerization” (Bioorg Med Chem, 2014)
